Source: ChEMBL document CHEMBL4609986 (Bioorg Med Chem, 2020)

Assays:
[1] = (§1) Cytotoxicity against human HEK293T cells transfected with DYRK1A co-tranfected with Renilla plasmid, pGL3-NFAT and NFATc1 assessed as reduction in luciferase activity by measuring cell number; type: cell-based, HEK-293T
Outline: (§2)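 HEK293T cells transfected with PEI using DYRK1A, Renilla plasmid, IL-2-based pGL3-NFAT firefly reporter and NFATc1. Next day the same transfected population was split into 96-well plates; 6 h later cells were treated for 48 h (11-point dose curve, n = 4), then lysed. EC50 from firefly/Renilla ratio, 4-parameter agonist fit. CC50 from loss of constitutive Renilla signal, 4-parameter inhibitor fit.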

[2] = biological target: T1, Dual specificity tyrosine-phosphorylation-regulated kinase 1A (Homo sapiens, UniProt Q13627); assay: Inhibition of human DYRK1A transfected in HEK293T cells co-transfected with Renilla plasmid, pGL3-NFAT and NFATc1 assessed as derepression of NFAT-dependent luciferase activity measured after 48 hrs by luciferase assay; type: cell-based, HEK-293T; outline: as §2
[3] = species: Homo sapiens; assay: Selectivity index, ratio of CC50 for human HEK293T cells transfected with DYRK1A co-tranfected with Renilla plasmid, pGL3-NFAT and NFATc1 assessed as reduction in luciferase activity by measuring cell number to EC50 for human DYRK1A transfected in HEK293T cells co-transfected with Renilla plasmid, pGL3-NFAT and NFATc1 assessed as derepression of NFAT-dependent luciferase activity measured after 48 hrs by luciferase assay; type: cell-based; outline: as §2
[4] = test system: HEK-293T; assay: as §1; type: cell-based; conditions: hek-293t; outline: as §2
[5] = biological target: T1, Dual specificity tyrosine-phosphorylation-regulated kinase 1A; assay: Inhibition of DYRK1A in human pancreatic islets assessed as induction of pancreatic beta-cells replication measured after 48 hrs by Hoechst 33342 staining based analysis
Outline: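 Human islets (85-95% purity) rested 12 h in low-glucose DMEM with 10% FBS and 20 nM exendin-4. Dispersed to single cells and plated on 804G-conditioned-matrix 384-well plates for 48 h. Treated 48 h, then fixed with 4% PFA. Stained with anti-insulin, anti-Ki-67 and 4 μM Hoechst 33342; Ki67+Insulin+/Insulin+ scored by high-content imaging against per-plate cutoffs.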

[6] = Selectivity index, ratio of CC50 for mouse R7T1 cells assessed as reduction in cell viability measured after 48 hrs by Hoechst 33342 staining based analysis to MEC for inhibition of DYRK1A in human pancreatic islets assessed as induction of pancreatic beta-cells replication measured after 48 hrs by Hoechst 33342 staining based analysis
[7] = Cytotoxicity against mouse R7T1 cells assessed as reduction in cell viability measured after 48 hrs by Hoechst 33342 staining based analysis
Outline: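 Mouse R7T1 β-cells cultured in high-glucose DMEM with 10% FBS, doxycycline and pyruvate, plated at 25,000 cells/well. Treated in quadruplicate 6 h later (0.169–10,000 nM) for 48 h. Cells fixed in paraformaldehyde and stained with 4 μM Hoechst 33342; nuclei counted by high-content imaging.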

Row | EC50 [2] [nM] | MEC [5] [nM] | Compound | CC50 [1] [nM] | Ratio CC50/EC50 [3] | CC50 [4] [nM] | Selectivity Index [6] | CC50 [7] [nM]
1 | 4 | – | CCCCNC(=O)c1cnc2ccc(-c3cc(Cl)c(O)c(Cl)c3)nc2c1N[C@H]1CC[C@H](CN2CCOCC2)CC1 | 79 | 18 | – | – | –
2 | 990 | – | CCOC(=O)c1cnc2ccc(-c3ccc(C(=O)O)cc3)nc2c1N[C@H]1CC[C@H](CN(C)C)CC1 | > 10000 | > 10 | – | – | –
3 | 16 | 500 | CC(=O)NC[C@H]1CC[C@H](Nc2c(CO)cnc3ccc(-c4cc(Cl)c(O)c(Cl)c4)nc23)CC1 | – | 71 | 1140 | 3.4 | 1710
4 | 108 | – | CCOC(=O)c1cnc2ccc(-c3ccnc(N)c3)nc2c1N[C@H]1CC[C@H](CN2CCCC2)CC1 | 756 | 7 | – | – | –
5 | 26 | 31 | CCOC(=O)c1cnc2ccc(-c3cc(Cl)c(O)c(Cl)c3)nc2c1Nc1ccc(CN(C)C)cc1 | 3790 | 146 | – | 7.3 | 226
6 | 5 | – | CCCCCNC(=O)c1cnc2ccc(-c3cc(Cl)c(O)c(Cl)c3)nc2c1N[C@H]1CC[C@H](CN(C)C)CC1 | 19 | 4 | – | – | –
7 | 105 | – | CCOC(=O)c1cnc2ccc(-c3cc(Cl)c(O)c(Cl)c3)nc2c1N1CCOCC1 | 3680 | 35 | – | – | –
8 | 46 | > 500 | CCNC(=O)c1cnc2ccc(-c3ccnc(N)c3)nc2c1N[C@H]1CC[C@H](CN(C)C)CC1 | – | > 216 | > 10000 | – | 330
9 | 45 | 10 | CN(C)C[C@H]1CC[C@H](Nc2c(C#N)cnc3ccc(-c4cc(Cl)c(O)c(Cl)c4)nc23)CC1 | – | > 220 | > 10000 | 16 | 160
10 | 123 | – | CCOC(=O)c1cnc2ccc(-c3cc(Cl)c(O)c(Cl)c3)nc2c1N1CCC(C)CC1 | > 10000 | > 82 | – | – | –
11 | 6 | – | CC(C)CNC(=O)c1cnc2ccc(-c3cc(Cl)c(O)c(Cl)c3)nc2c1N[C@H]1CC[C@H](CN(C)C)CC1 | 16 | 3 | – | – | –
12 | 6 | – | CCCNC(=O)c1cnc2ccc(-c3cc(Cl)c(O)c(Cl)c3)nc2c1N[C@H]1CC[C@H](CN(C)C)CC1 | 38 | 7 | – | – | –
13 | 203 | – | CCOC(=O)c1cnc2ccc(-c3cc(Cl)c(O)c(Cl)c3)nc2c1N1CCCCC1 | 3460 | 17 | – | – | –
14 | 97 | 250 | CCOC(=O)c1cnc2ccc(-c3cc(Cl)c(O)c(Cl)c3)nc2c1N[C@H]1CC[C@H](C(=O)N2CCOCC2)CC1 | 3010 | 21 | – | 8.3 | 2080
15 | 74 | 500 | NC(=O)C[C@H]1CC[C@H](Nc2c(CO)cnc3ccc(-c4cc(Cl)c(O)c(Cl)c4)nc23)CC1 | 1970 | 27 | – | 2.2 | 1080
16 | 383 | – | CCOC(=O)c1cnc2ccc(-c3ccnc(O)c3)nc2c1N[C@H]1CC[C@H](CN(C)C)CC1 | 2360 | 6 | – | – | –
17 | 12 | 250 | CCOC(=O)c1cnc2ccc(-c3cc(C)c(O)c(C)c3)nc2c1N[C@H]1CC[C@H](CN(C)C)CC1 | – | > 842 | > 10000 | >40 | > 10000
18 | 7 | – | CCOC(=O)c1cnc2ccc(-c3cc(Cl)c(O)c(Cl)c3)nc2c1N[C@H]1CC[C@H](CN2CCOCC2)CC1 | 491 | 71 | – | – | –
19 | 300 | – | CCOC(=O)c1cnc2ccc(-c3ccc(O)cc3)nc2c1N[C@H]1CC[C@H](CN(C)C)CC1 | – | > 33 | > 10000 | – | –
20 | 4660 | – | CCOC(=O)c1cnc2ccc(-c3ccc(C(N)=O)cc3)nc2c1N[C@H]1CC[C@H](CN(C)C)CC1 | > 10000 | > 2 | – | – | –
21 | 114 | – | CCOC(=O)c1cnc2ccc(-c3ccnc(N)c3)nc2c1N[C@H]1CC[C@H](CN2CCCCC2)CC1 | 1350 | 12 | – | – | –

Row | EC50 [2] [nM] | MEC [5] [nM] | Compound | CC50 [1] [nM] | Ratio CC50/EC50 [3] | CC50 [4] [nM] | Selectivity Index [6] | CC50 [7] [nM]
22 | 9 | – | CCOC(=O)c1cnc2ccc(-c3cc(Cl)c(O)c(Cl)c3)nc2c1N[C@H]1CC[C@H](N)CC1 | 44 | 5 | – | – | –
23 | 2100 | – | CCOC(=O)c1cnc2ccc(-c3ccc(N)cc3)nc2c1N[C@H]1CC[C@H](CN(C)C)CC1 | > 10000 | > 5 | – | – | –
24 | 678 | – | NC(=O)[C@H]1CC[C@H](Nc2c(CO)cnc3ccc(-c4cc(Cl)c(O)c(Cl)c4)nc23)CC1 | > 10000 | > 15 | – | – | –
25 | 59 | 22 | CCOC(=O)c1cnc2ccc(-c3ccnc(N)c3)nc2c1N[C@H]1CC[C@H](CN(C)C)CC1 | 1130 | 19 | – | 15 | 328
26 | 73 | 250 | CCOC(=O)c1cnc2ccc(-c3cc(Cl)c(O)c(Cl)c3)nc2c1N1CCNCC1 | 10000 | > 137 | – | >40 | > 10000
27 | 1250 | – | CCOC(=O)c1cnc2ccc(-c3cc(Cl)c(O)c(Cl)c3)nc2c1N[C@H]1CC[C@H](C(N)=O)CC1 | > 10000 | > 8 | – | – | –
28 | > 10000 | – | CCOC(=O)c1cnc2ccc(-c3cc(C)nc(C)c3)nc2c1N[C@H]1CC[C@H](CN(C)C)CC1 | > 10000 | – | – | – | –
29 | 1340 | – | CCOC(=O)c1cnc2ccc(-c3ccc(O)nc3)nc2c1N[C@H]1CC[C@H](CN(C)C)CC1 | > 10000 | > 7.5 | – | – | –
30 | 6 | – | CNC(=O)c1cnc2ccc(-c3cc(Cl)c(O)c(Cl)c3)nc2c1N[C@H]1CC[C@H](CN(C)C)CC1 | 36 | 6 | – | – | –
31 | 15 | 68 | CCOC(=O)c1cnc2ccc(-c3cc(Cl)c(O)c(Cl)c3)nc2c1N[C@H]1CC[C@H](CNC(C)=O)CC1 | – | 217 | 3340 | 15 | 1020
32 | 100 | 250 | CCOC(=O)c1cnc2ccc(-c3cc(Cl)c(O)c(Cl)c3)nc2c1N[C@H]1CC[C@H](CO)CC1 | 2670 | 27 | – | 3.1 | 785
33 | 3 | – | CC(C)CCNC(=O)c1cnc2ccc(-c3cc(Cl)c(O)c(Cl)c3)nc2c1N[C@H]1CC[C@H](CN(C)C)CC1 | 21 | 8 | – | – | –
34 | 354 | – | CN(C)C[C@H]1CC[C@H](Nc2c(C(=O)N(C)C)cnc3ccc(-c4cc(Cl)c(O)c(Cl)c4)nc23)CC1 | – | > 28 | > 10000 | – | –
35 | 641 | – | CN(C)C[C@H]1CC[C@H](Nc2c(C(=O)N3CCOCC3)cnc3ccc(-c4cc(Cl)c(O)c(Cl)c4)nc23)CC1 | – | > 16 | > 10000 | – | –
36 | – | – | CCOC(=O)c1cnc2ccc(-c3ccnc(C)c3)nc2c1N[C@H]1CC[C@H](CN(C)C)CC1 | > 10000 | > 7 | – | – | –
37 | 6 | – | CCNC(=O)c1cnc2ccc(-c3cc(Cl)c(O)c(Cl)c3)nc2c1N[C@H]1CC[C@H](CN(C)C)CC1 | 39 | 7 | – | – | –
38 | > 10000 | – | CCOC(=O)c1cnc2ccc(-c3cc(Cl)cc(Cl)c3)nc2c1N[C@H]1CC[C@H](CN(C)C)CC1 | > 10000 | – | – | – | –
39 | 11 | 125 | CC(=O)c1cnc2ccc(-c3cc(Cl)c(O)c(Cl)c3)nc2c1N[C@H]1CC[C@H](C(N)=O)CC1 | 1660 | 153 | – | 1.8 | 231
40 | 175 | 125 | CCCCNC(=O)c1cnc2ccc(-c3cc(Cl)c(O)c(Cl)c3)nc2c1N[C@H]1CC[C@H](C(N)=O)CC1 | – | 39 | 6850 | 14 | 1790
41 | 15 | – | CN(C)C[C@H]1CC[C@H](Nc2c(C(N)=O)cnc3ccc(-c4cc(Cl)c(O)c(Cl)c4)nc23)CC1 | 69 | 4 | – | – | –

Row | Compound | EC50 [2] [nM] | MEC [5] [nM] | CC50 [1] [nM] | Ratio CC50/EC50 [3] | CC50 [4] [nM] | Selectivity Index [6] | CC50 [7] [nM]
42 | CCOC(=O)c1cnc2ccc(-c3cc(Cl)c(O)c(Cl)c3)nc2c1N[C@H]1CC[C@H](C)CC1 | > 10000 | – | > 10000 | – | – | – | –
